Assay results as given in ChEMBL document CHEMBL2384907, “Identification of substituted pyrimido[5,4-b]indoles as selective Toll-like receptor 4 ligands” (J Med Chem, 2013).
Activity calls are given as the source filed them. The rule behind the calls is not given here.

Tests used:
[1] = biological target: T1, Toll-like receptor 9 (Homo sapiens) (UniProt Q9NR96); test: Activation of human TLR9 transfected in HEK293 cells at 10 uM after 20 to 24 hrs by SEAP assay; assay type: cell-based
T1 sequence (whole entry): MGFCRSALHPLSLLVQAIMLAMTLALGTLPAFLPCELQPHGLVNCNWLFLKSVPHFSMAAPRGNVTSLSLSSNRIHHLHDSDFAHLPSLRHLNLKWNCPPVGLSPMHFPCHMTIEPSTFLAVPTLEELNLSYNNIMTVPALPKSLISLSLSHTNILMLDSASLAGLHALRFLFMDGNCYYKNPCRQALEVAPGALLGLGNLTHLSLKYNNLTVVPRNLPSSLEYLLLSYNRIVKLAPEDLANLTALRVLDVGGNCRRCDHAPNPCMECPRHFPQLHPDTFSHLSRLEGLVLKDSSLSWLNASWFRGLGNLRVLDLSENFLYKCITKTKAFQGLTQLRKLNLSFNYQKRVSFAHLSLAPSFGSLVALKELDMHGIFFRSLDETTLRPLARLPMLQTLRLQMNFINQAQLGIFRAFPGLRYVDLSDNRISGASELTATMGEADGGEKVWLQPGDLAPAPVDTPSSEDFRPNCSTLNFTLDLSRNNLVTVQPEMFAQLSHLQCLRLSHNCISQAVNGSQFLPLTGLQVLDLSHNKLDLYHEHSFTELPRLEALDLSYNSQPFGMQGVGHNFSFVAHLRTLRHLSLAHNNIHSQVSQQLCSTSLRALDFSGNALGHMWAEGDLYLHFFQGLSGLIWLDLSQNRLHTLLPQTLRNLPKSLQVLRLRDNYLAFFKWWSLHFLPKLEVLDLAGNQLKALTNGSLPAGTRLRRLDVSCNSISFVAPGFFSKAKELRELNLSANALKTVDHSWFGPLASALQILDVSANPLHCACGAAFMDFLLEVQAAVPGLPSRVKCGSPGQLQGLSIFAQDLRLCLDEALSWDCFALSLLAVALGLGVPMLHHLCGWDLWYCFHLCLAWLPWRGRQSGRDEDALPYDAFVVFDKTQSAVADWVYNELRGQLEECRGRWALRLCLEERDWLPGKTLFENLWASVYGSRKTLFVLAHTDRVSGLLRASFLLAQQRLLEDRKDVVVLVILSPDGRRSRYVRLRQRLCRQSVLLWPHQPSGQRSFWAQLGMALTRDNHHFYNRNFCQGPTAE

[2] = biological target: T2, Toll-like receptor 4 (Mus musculus) (UniProt Q9QUK6); test: Activation of TLR4-mediated type 1 IFN release in C57BL/6 mouse BMDC cells after overnight incubation by luciferase reporter gene assay; assay type: cell-based
T2 sequence (whole entry): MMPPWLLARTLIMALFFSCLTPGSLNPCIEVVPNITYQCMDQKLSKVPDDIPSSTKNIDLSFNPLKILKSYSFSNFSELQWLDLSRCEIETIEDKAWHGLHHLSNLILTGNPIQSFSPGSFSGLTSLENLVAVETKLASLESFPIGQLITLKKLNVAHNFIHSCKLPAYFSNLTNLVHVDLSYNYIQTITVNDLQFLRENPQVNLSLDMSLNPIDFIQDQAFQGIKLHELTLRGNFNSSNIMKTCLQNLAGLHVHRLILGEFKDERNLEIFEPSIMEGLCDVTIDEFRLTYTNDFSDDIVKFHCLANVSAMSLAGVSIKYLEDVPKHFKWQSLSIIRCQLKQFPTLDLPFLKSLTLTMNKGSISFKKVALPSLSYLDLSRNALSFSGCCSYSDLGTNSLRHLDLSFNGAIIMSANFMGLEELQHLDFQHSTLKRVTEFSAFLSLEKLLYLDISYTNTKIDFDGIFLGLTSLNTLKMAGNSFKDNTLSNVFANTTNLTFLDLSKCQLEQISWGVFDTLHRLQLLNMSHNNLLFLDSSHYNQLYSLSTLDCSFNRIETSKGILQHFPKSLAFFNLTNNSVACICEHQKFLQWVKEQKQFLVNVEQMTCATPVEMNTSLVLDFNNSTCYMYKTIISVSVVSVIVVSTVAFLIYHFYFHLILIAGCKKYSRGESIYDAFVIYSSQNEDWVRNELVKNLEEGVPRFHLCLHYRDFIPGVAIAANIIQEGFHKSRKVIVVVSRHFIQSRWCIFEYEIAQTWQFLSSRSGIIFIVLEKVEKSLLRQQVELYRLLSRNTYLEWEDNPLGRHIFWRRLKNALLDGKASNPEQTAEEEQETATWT
How it was run: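 Wild-type BMDC incubated overnight with graded concentrations (0.5% DMSO vehicle); 50 μL supernatant put on L929-ISRE luciferase reporter cells (5 × 10^4/well, DMEM-10) for 6 h; luciferase read, quantified against mouse IFN-β standard. Mean ± SEM of triplicates, two independent experiments.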

[3] = biological target: Toll-like receptor 4 (Homo sapiens) (UniProt O00206); test: Activation of human TLR4 transfected in HEK293 cells after 18 hrs by SEAP assay relative to N-cyclohexyl-2-(4-oxo-3-phenyl-4,5-dihydro-3H-pyrimido[5,4-b]indol-2-ylthio)acetamide; assay type: cell-based; design: concentration or dose not given beside the values
How it was run: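 Human TLR4 HEK-Blue cells (2.5 × 10^4/well) given compound at 10 μM for 18 h, 0.5% DMSO vehicle; SEAP in supernatant read at 630 nm, normalized to reference hit set at 100. LPS 10 ng/mL positive control.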

[4] = biological target: T2, Toll-like receptor 4 (Mus musculus); test: Activation of TLR4 in C57BL/6 mouse BMDC cells assessed as AUC of IL6 release after 18 hrs by ELISA relative to N-cyclohexyl-2-(4-oxo-3-phenyl-4,5-dihydro-3H-pyrimido[5,4-b]indol-2-ylthio)acetamide; assay type: cell-based
How it was run: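 C57BL/6 bone marrow DC, 10^5 cells/well in RPMI-10% FCS, 18 h at 37 °C with titrated doses 312 nM–10 μM; supernatant IL-6 by ELISA. Each curve converted to percent activity (background subtracted, plate-adjusted), AUC by trapezoid method, normalized to reference hit set at 100 per experiment. LPS 10 ng/mL positive control; 0.5% DMSO vehicle.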

[5] = biological target: Toll-like receptor 4/MD-2/CD14 (Mus musculus) (UniProt Q9QUK6+Q9JHF9+P10810); test: Activation of mouse TLR4/MD-2/CD14 complex in HEK293 cells assessed as NFkappaB activation by SEAP assay in presence of LPS-RS
BMDC = test: Induction of IL6 secretion in C57BL/6 mouse TLR4 deficient BMDC cells at 10 uM after 18 hrs by ELISA; assay type: functional, cell-based
How it was run: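 BMDC from Tlr4–/– mice (backcrossed 10 generations onto C57BL/6) and wild-type mice incubated with 10 μM compound for 18 h; IL-6 in culture supernatants by ELISA.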

Chain of Toll-like receptor 4 (Homo sapiens) (O00206 whole entry): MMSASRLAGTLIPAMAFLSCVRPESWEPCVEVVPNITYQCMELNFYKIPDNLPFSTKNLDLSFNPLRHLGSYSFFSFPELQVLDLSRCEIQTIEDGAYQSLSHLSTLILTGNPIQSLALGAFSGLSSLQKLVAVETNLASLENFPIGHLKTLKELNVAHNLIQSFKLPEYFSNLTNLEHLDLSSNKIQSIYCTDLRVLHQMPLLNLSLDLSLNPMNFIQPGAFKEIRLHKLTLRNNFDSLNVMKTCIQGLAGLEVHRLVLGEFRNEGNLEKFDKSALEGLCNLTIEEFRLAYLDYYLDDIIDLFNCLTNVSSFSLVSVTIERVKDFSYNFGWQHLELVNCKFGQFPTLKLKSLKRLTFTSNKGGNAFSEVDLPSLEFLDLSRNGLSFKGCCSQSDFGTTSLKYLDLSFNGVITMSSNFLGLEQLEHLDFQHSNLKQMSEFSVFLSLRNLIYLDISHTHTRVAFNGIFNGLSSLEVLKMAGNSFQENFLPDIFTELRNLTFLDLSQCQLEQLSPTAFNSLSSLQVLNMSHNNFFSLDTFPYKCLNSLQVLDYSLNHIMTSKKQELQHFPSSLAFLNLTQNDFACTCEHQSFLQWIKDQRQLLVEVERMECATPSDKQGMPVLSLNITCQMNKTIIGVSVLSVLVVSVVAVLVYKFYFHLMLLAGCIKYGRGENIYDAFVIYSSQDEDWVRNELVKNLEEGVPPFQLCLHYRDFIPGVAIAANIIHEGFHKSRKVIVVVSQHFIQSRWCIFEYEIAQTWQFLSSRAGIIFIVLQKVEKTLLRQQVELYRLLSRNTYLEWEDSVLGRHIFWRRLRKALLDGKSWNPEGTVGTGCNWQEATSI

Activity [1]: inactive | Activity [2]: Dose-dependent effect | Activity [3]: 100% | Activity [4]: 100% | Activity [5]: Dose-dependent effect
Structure (SMILES): O=C(CSc1nc2c([nH]c3ccccc32)c(=O)n1-c1ccccc1)NC1CCCCC1
Activity (BMDC): inactive
